This passage reports EC50, Max stimulation and IC50 results from ChEMBL document CHEMBL1124802 (J Med Chem, 1990).

Test [1] can be described thus: Stimulation of Adenylate cyclase from rat striatal membranes. In kind it is cell membranes, Membrane. In a few lines: (§1)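 Rat striatum homogenised in HEPES/EGTA buffer. […] Stopped with SDS, then ZnSO4/Ba(OH)2 precipitation. [32P]cAMP isolated by HPLC with UV-tracked internal standard and counted; percent stimulation calculated from peak areas and radioactivity.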

A short description of test [2]: Percentage maximum stimulation adenylate cyclase was measured versus DA. The procedure, abridged: as §1
The next test deals with D(1A) dopamine receptor (Rattus norvegicus, UniProt P18901). Put plainly: Displacement of [3H]- #NAME? from binding Dopamine receptor D1 in rat striatum. In a few lines: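 Rat striatal membranes, homogenised and washed twice by centrifugation in ice-cold 50 mM HEPES with 4 mM MgCl2, pH 7.4, at about 2 mg wet weight/mL. Competition with the tritiated selective D1 antagonist in 1.0 mL of the same buffer, 37 °C for 15 min. Nonspecific binding defined with 1 µM of the unlabelled antagonist. Filtration and scintillation counting; protein measured by Lowry.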
(In general: Displacement assays read how much labelled ligand stays bound in the presence of the test substance.)

A further test concerns the target D(2) dopamine receptor (Rattus norvegicus, UniProt P61169). Description: Displacement of [3H]- -spiperone from Dopamine receptor D2 in rat striatum. The procedure, abridged:
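Same rat striatal membrane preparation and buffer (50 mM HEPES, 4 mM MgCl2, pH 7.4). Competition with [3H]spiperone in 1.0 mL at 37 °C for 15 min. Nonspecific binding defined with 1 µM chlorpromazine. Bound ligand collected by glass-fibre filtration and counted by scintillation; protein measured by Lowry.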

Chain of D(1A) dopamine receptor (P18901 whole entry): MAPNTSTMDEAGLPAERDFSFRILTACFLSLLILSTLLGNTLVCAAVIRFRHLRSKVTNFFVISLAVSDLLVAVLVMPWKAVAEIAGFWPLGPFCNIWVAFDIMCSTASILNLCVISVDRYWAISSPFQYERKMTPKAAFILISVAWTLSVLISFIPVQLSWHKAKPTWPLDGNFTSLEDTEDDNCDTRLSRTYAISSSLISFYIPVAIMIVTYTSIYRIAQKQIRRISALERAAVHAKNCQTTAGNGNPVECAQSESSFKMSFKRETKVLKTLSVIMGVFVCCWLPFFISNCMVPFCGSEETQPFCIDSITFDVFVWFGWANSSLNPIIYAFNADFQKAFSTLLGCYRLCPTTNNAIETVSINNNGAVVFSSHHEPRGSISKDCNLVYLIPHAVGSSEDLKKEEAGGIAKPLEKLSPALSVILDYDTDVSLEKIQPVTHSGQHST
Chain of D(2) dopamine receptor (P61169 whole entry): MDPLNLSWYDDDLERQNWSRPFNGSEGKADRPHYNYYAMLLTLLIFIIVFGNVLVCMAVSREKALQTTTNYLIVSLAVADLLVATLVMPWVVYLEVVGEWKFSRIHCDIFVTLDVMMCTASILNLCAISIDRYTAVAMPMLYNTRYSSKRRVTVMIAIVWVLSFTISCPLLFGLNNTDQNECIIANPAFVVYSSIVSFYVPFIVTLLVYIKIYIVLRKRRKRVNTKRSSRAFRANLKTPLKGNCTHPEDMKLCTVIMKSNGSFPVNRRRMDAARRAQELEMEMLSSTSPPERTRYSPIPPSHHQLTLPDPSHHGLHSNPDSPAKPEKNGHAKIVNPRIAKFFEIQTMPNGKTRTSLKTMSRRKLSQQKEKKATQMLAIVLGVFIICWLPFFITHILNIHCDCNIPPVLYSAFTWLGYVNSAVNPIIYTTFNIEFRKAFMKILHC

As a reminder, the EC50 is the concentration giving half of the maximal effect. A lower EC50 goes with a more potent agent. The IC50 is the midpoint of a concentration-inhibition curve. Lower therefore signals inhibition by little substance. Consider `CN1Cc2ccccc2[C@@H]2c3cc(O)c(O)cc3CC[C@H]21`, for which, in test [1], it took 1 µM to reach a half-maximal effect (EC50). In test [2], this molecule registered a Max stimulation of 63. For the same molecule, the IC50 at D(1A) dopamine receptor was determined as 0.091 µM; at D(2) dopamine receptor, 0.136 µM.
The molecule `Oc1cc2c(cc1O)CC(NCc1ccccc1)CC2` (configuration not stated) displayed a Max stimulation in test [2] of 25. The IC50 at D(1A) dopamine receptor is above 5 µM; on D(2) dopamine receptor, 0.29 µM.
In turn, `NCCc1ccc(O)c(O)c1` [DOPAMINE] registered an EC50 in test [1] of 5 µM. The molecule also came in with a Max stimulation in test [2] of 100.
For the molecule `Oc1cc2c(cc1O)[C@H]1CCCN[C@@H]1CC2`, the EC50 in test [1] is above 0.01 µM. This molecule also registered a Max stimulation in test [2] of 33. For the same molecule, the IC50 was above 5 µM on D(1A) dopamine receptor and 0.068 µM at D(2) dopamine receptor.
The molecule `Oc1cc2c(cc1O)[C@@H]1c3ccccc3CN[C@@H]1CC2` gave a Max stimulation in test [2] of 17.
On to `Oc1cc2c(cc1O)[C@@H](c1ccccc1)CNCC2` [(R)-SKF-38393], for which the EC50 in test [1] is 0.1 µM. The Max stimulation in test [2] was found to be 50.
Consider `Oc1cc2c(cc1O)[C@H]1c3ccccc3CN[C@@H]1CC2` [DIHYDREXIDINE], for which the midpoint of the response in test [1], the EC50, lay at 0.07 µM. This molecule also displayed a Max stimulation in test [2] of 120.
Regarding `CCCN1Cc2ccccc2[C@@H]2c3cc(O)c(O)cc3CC[C@H]21`, the 50% effective concentration (EC50) in test [1] was above 0.01 µM. In addition, the Max stimulation in test [2] is 32. Besides, the results for the IC50 on D(1A) dopamine receptor and at D(2) dopamine receptor were 0.651 µM and 0.053 µM, respectively.
Molecule `CN1CCc2cc(Cl)c(O)cc2[C@@H](c2ccccc2)C1` yielded a Max stimulation in test [2] of 0.
In test [1], `Oc1ccc([C@@H]2CNCc3sccc32)cc1O` returned an EC50 of 0.7 µM. The molecule further returned a Max stimulation in test [2] of 120. The figures for the IC50 at D(1A) dopamine receptor and at D(2) dopamine receptor were 0.12 µM and 0.285 µM, respectively.
